LANA DNA inh: inhibitors of KSHV LANA C-terminal domain DNA binding; inhibition, % at 9 µM; MBP-C-LANA/FAM-LBS DNA binding, fluorescence polarization; AID 504423; 340,000 compounds, 0.078% hits;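 active = highest replicate inhibition at or above 60% at 9 µM, even if other replicates fall short; inactive = all replicates below 60% inhibition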;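 also: 0% = neutral control wells and 100% = 4 µM acridine orange control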
CAL PDZ FP-1: blocks peptide binding to the human CAL PDZ domain. Q9HD26. purified CAL PDZ, TMR-peptide fluorescence polarization, 1 h. inhibition, % at 24.9 µM. 300,000 compounds, 0.92% hits. AID 602252;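 active = mean inhibition of at least 30% with at least half of replicates also reaching 30%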;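 also: 0% = DMSO neutral control and 100% = excess unlabeled competitor peptide PRC23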
Keap1-Nrf2 PPI: inhibitors of human Keap1-Nrf2 protein-protein interaction | Q14145 | Keap1 Kelch-Nrf2 peptide fluorescence polarization, 1536-well | inhibition, % at 9.4 µM | 340,000 compounds, 0.15% hits | AID 504523; in the data active = inhibition above about 12%;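 also: human Keap1 Kelch domain with fluorescein labeled Nrf2 9mer peptide probe; 0% = neutral control wells and 100% = peptide positive control; higher means more block of Keap1 binding to Nrf2 peptide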
Target sequence (Q14145 whole entry, looked up, the tested form may be a part): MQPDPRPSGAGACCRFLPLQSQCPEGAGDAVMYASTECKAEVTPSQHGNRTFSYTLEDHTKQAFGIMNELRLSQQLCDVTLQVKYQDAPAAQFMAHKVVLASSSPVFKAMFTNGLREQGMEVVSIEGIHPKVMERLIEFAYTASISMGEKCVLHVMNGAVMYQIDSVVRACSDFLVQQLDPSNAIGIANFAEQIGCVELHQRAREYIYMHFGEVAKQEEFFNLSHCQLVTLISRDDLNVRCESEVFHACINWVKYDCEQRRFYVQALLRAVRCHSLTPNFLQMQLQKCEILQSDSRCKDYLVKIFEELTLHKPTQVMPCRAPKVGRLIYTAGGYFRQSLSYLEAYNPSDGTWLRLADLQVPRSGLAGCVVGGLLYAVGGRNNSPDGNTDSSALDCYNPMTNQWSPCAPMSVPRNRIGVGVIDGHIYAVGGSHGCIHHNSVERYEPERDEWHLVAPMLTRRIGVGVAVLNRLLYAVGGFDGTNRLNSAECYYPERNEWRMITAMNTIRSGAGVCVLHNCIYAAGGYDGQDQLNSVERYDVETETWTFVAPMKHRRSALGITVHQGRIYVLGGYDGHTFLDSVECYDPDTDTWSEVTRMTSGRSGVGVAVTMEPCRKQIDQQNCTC
APOBEC3G inh: APOBEC3G (human) deaminase inhibition | Q9HC16 | recombinant A3G, ssDNA deamination FAM/TAMRA fluorescence | inhibition, % at 20 µM | 330,000 compounds, 0.28% hits | AID 493012;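 active = inhibition of at least 40% at 20 µM, with no more than 30% in the related APOBEC3A deaminase screen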;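 also: plate controls were DMSO wells with A3G for no effect and wells lacking A3G enzyme for full effect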
CAL PDZ FP-2: blocks peptide binding to human CAL PDZ domain | Q9HD26 | purified CAL PDZ, TMR-peptide fluorescence polarization, 1 h | inhibition, % at 20 µM | 330,000 compounds, 0.02% hits;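 active = highest replicate inhibition of at least 40%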;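 also: plate controls were DMSO neutral control wells for no effect and unlabeled competitor peptide control wells for full effect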
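Material: tagged CAL PDZ protein CerCALP, purified; buffer or medium: sodium phosphate/NaCl buffer pH 7.4 with TCEP, IgG, Thesit; also added: fluorescent TMR peptide probe; schedule: 1 h incubation at room temperature before polarization reading; technique: fluorescence polarization from S- and P-plane intensities, G-factor corrected; control set: unlabelled peptide and DMSO controls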
A3A deaminase: blocks human APOBEC3A ssDNA deamination; P31941; recombinant A3A, FAM/TAMRA ssDNA deamination fluorescence; inhibition, % at 20 µM; 330,000 compounds, 0.41% hits;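 active = at least 40% inhibition at 20 µM here, with at most 30% in a related deaminase screen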;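 also: plate controls were A3A with DMSO for no effect and wells lacking A3A enzyme for full effect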
* = called active by the depositor; / = not tested or not shown; + = active, no number. Shown are actives, neighbours in structure and some others; about 1.7% of the full set was active somewhere.

SMILES	LANA DNA inh	CAL PDZ FP-1	Keap1-Nrf2 PPI	APOBEC3G inh	CAL PDZ FP-2	A3A deaminase
O=C(NNC(=S)Nc1ccccc1)c1cc(-c2cccnc2)nc2ccccc12	0	3	-16	-5	-2	4
COc1cccc(C2C(C(=O)c3cc4ccccc4o3)=C(O)C(=O)N2CCN(C)C)c1OC (centres undefined)	-2	33*	-4	-3	/	-3
Cc1cc(=O)nc2c3ccccc3n(C(C)C(=O)Nc3c(F)c(F)c(F)c(F)c3F)n12 (centres undefined)	1	82*	0	-9	6	-11
Cc1nc(SCc2nc3c(F)cccc3[nH]2)c2oc3ccccc3c2n1	4	-4	0	-9	3	-2
Cc1cn(CC(=O)NCCc2ccccn2)c(=O)[nH]c1=O	1	1	-7	/	0	/
CC1CCCCC12NC(=O)N(CC(=O)OCc1cccc(F)c1)C2=O (centres undefined)	-3	56*	-2	-9	0	-3
CCCCn1c(N)c(N(Cc2ccccc2OC)C(=O)c2c(CC)noc2C)c(=O)[nH]c1=O	-2	-4	0	-6	-1	0
Cc1cc(C)c(NC(=O)CN2CCN(c3ccccn3)CC2)c(C)c1	-1	5	-3	-1	1	-4
C/C(=N/NC(=O)c1cc(O)c(O)c(O)c1)c1ccc([N+](=O)[O-])cc1	76*	-4	-2	/	-2	/
CC(N1CCOC1=O)S(=O)(=O)c1ccccc1 (centres undefined)	0	-2	-3	-4	-2	-1
COc1ccc(NC(=O)CSc2nc3sc(C)cc3c(=O)n2C)c(OC)c1	-2	80*	1	-7	-1	2
CC1CCCC(C)N1CCNC(=O)CCc1nnc2n(Cc3ccccc3)c(=O)c3ccccc3n12 (centres undefined)	3	/	-6	-1	1	1
CCc1ccc2nc(N(CCN(C)C)C(=O)c3ccc4ccccc4c3)sc2c1	2	69*	-2	-1	-2	-3
COc1ccc(OC)c(NC(=O)CSc2sc3c(O)cc(=O)[nH]c3c2C#N)c1	-1	-2	-3	-1	-1	21
CN(C)c1cccc(N=C2C=C(N3CCOCC3)CC(C)(C)C2)c1	-1	-7	-3	11	-2	25
O=C1C2C(C(=O)N1/N=C/c1cc([N+](=O)[O-])ccc1O)C1C=CC2C12CC2 (centres undefined)	-1	0	3	-1	-2	-7
O=C(CSc1nnc(-c2ccc(O)cc2)o1)Nc1ccccc1	-1	62*	-4	-9	-2	-4
Cc1cccc(C(=O)NCc2ccc(S(N)(=O)=O)cc2)c1[N+](=O)[O-]	0	46*	2	-5	0	-3
COc1ccc(C(=O)COC(=O)/C=C/c2ccco2)cc1F	-1	65*	-3	-4	-1	8
Cc1ccc(NC(=O)C(SCC(=O)O)c2ccccc2)cc1C (centres undefined)	0	69*	-5	1	0	2
Cc1cc(C)c(S(C)(=O)=O)c(=O)[nH]1	0	-5	-4	-5	0	2
O=C(Nc1nccs1)c1ccccc1N=Cc1ccccc1	3	59*	4	-6	6	-4
O=C1NCCCCC1NS(=O)(=O)c1ccc(F)c(F)c1 (centres undefined)	-2	110*	-1	-8	-1	-2
CCc1cccc(C)c1NC(=O)CO/N=C(\N)CC(=O)NC1CCCCC1	-1	5	-9	-4	0	5
O=C(CSc1nnc([C@@H]2CCCN2)o1)c1ccc(Cl)cc1	0	-19	-8	3	0	1
SMILES	LANA DNA inh	CAL PDZ FP-1	Keap1-Nrf2 PPI	APOBEC3G inh	CAL PDZ FP-2	A3A deaminase
CCOc1ccc(N(CC(=O)NCc2ccc(C)cc2)S(=O)(=O)c2c(C)[nH]c(=O)[nH]c2=O)cc1	0	38*	2	-4	-1	-3
CCc1ccc(-c2cc(C(=O)NN3CCOCC3)c3ccccc3n2)cc1	1	-6	-3	8	/	0
COc1ccc(-c2csc(NC(=O)c3ccccc3NS(=O)(=O)c3ccc(F)c(F)c3)n2)cc1	-1	42*	-2	-4	0	-4
COc1ncnc2c1NC(=O)CS2	1	0	1	-3	0	-1
O=[N+]([O-])c1ccc2nc(-c3ccncc3)[nH]c2c1	-1	+	-2	0	-2	-4
COC(=O)c1cn(NC(=O)Cc2ccc(OC)c(OC)c2)c(=O)c2ccccc12	-1	6	0	-13	0	4
COc1ccccc1C(=O)N/N=C(\C)CC(=O)Nc1ccccn1	7	/	0	-7	-1	-4
COc1ccccc1NC(=O)Cn1nc(-c2ccncc2)nc1SCC(=O)NC1CCCC1	-1	36*	1	-3	-4	4
Cc1cc(C)nc(Nc2n[nH]c(-c3ccccc3Cl)n2)n1	0	38*	-1	-8	0	-1
O=C(CN(Cc1ccccc1F)C(=O)c1csnn1)NCc1ccc2c(c1)OCO2	42	0	3	-6	-1	-3
Cc1ccc(CNC(=O)C(=O)NCC2OCCN2S(=O)(=O)c2ccc(Cl)cc2)cc1 (centres undefined)	-1	2	-8	14	-4	0
O=C(/C(=C/c1cccnc1)n1ccnc1)c1ccc(Cl)cc1Cl	-1	/	-1	0	-6	1
CCn1c(CNC(=O)COc2ccc(C(C)C)cc2)nnc1SCC(=O)Nc1ccc(F)cc1	0	3	0	-9	-1	-1
CCOc1ccc(NC(=O)CN(C)C(=O)C(C)N2C(=O)c3ccccc3C2=O)cc1OCC (centres undefined)	1	-6	4	-7	0	1
COC(=O)CCc1c(C)nc(N)[nH]c1=O	1	-1	-3	0	1	-1
CCN(CC)S(=O)(=O)c1ccc(NC(=S)NC(=O)C2CCC2)cc1	-1	54*	0	-1	-1	-1
COc1ccccc1OCCNC(=O)c1ccc(Br)cc1	0	33*	-1	-7	/	-5
CC(CCN1CCN(c2ccc(F)cc2)CC1)c1ccccc1 (centres undefined)	0	-8	-1	-5	-1	-3
CCN(C(=O)CCc1ccccc1)C1CCCCC1	-1	64*	0	-3	0	-6
CCOC(=O)N1CCN(C(=O)C2CCN(C(=O)c3ccc([N+](=O)[O-])cc3)CC2)CC1	-1	77*	2	-8	0	6
COCCCNC(=O)CSc1ccsc1[N+](=O)[O-]	1	-3	1	-5	-2	3
CCCCNC(=O)Nc1ccccc1CC	1	69*	1	4	4	-5
CC(CO)NS(=O)(=O)c1ccc(Br)cc1F (centres undefined)	-3	40*	2	/	1	/
